Here are results for 25 compounds from ChEMBL document CHEMBL4706589, “Discovery of 5-bromo-4-phenoxy-N-phenylpyrimidin-2-amine derivatives as novel ULK1 inhibitors that block autophagy and induce apoptosis in non-small cell lung cancer” (Eur J Med Chem, 2020).

Some results are limits rather than exact numbers.

Test [1] concerns the target T1, Serine/threonine-protein kinase ULK1 (Homo sapiens) (UniProt O75385).
T1 sequence (whole entry): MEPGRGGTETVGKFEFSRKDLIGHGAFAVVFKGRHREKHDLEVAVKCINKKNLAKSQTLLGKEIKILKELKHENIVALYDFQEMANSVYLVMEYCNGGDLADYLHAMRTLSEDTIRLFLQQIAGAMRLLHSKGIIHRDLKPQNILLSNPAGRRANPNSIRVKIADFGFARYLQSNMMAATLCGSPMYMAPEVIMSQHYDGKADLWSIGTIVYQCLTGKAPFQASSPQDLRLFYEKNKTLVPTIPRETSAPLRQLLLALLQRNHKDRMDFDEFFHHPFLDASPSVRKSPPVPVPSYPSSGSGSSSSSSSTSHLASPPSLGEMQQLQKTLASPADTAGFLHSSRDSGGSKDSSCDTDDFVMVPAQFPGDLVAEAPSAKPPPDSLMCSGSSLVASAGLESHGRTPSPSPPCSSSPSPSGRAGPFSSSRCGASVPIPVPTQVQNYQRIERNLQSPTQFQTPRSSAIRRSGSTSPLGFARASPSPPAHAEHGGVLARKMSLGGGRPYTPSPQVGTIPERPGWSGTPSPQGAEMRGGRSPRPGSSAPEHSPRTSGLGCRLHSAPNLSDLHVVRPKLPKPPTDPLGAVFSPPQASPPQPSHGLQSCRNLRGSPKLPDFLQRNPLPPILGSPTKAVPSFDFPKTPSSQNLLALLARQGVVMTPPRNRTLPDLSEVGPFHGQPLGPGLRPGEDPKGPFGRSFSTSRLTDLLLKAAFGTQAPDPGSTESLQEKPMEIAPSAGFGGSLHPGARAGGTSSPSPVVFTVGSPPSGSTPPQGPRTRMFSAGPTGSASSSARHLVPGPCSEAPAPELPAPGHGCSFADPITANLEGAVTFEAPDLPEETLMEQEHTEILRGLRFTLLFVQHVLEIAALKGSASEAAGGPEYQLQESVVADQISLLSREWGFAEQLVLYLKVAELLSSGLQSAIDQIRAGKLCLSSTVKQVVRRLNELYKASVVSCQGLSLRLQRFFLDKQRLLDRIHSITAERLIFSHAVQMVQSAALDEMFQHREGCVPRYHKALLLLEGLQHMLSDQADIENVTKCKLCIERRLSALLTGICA
The experiment in a line: Inhibition of recombinant human ULK1 at 10 uM preincubated for 60 mins followed by substrate addition and measured after 30 mins by ADP-glo assay. The following applies: time 90.0 min. The gist of the method: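 Recombinant ULK1 activity was measured by ADP-Glo luminescence of ADP formed, in 40 mM Tris pH 7.5, 20 mM MgCl₂, 0.1 mg/ml BSA and […]. After the kinase reaction, plates were mixed 2 min and held 40 min at room temperature. Detection reagent was then added for 30 min at room temperature before luminescence was read.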

For a further test, the system named is A549. The experiment in a line: Antiproliferative activity against human A549 cells assessed as reduction in cell viability after 24 hrs by MTT assay. In kind it is functional, cell-based. Conditions: A549, 24 h. The gist of the method: (§1)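 Cells seeded at 5.5 × 10⁴ cells/mL in 96-well plates and grown 24 h before exposure to graded compound concentrations. Viability read by MTT after 24 h. A549, MCF-7 and MDA-MB-468 were kept in DMEM with 10% FBS under 5% CO₂; HL60 and U937 in RPMI 1640 with 10% FBS. IC50 taken as mean of triplicate tests.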

The subject of the next test is U-937. The experiment in a line: Antiproliferative activity against human U937 cells assessed as reduction in cell viability after 24 hrs by MTT assay. The format is functional, cell-based. The following applies: U-937, 24 h. Put shortly:
as §1

The subject of a further test is HL-60. The experiment in a line: Antiproliferative activity against human HL60 cells assessed as reduction in cell viability after 24 hrs by MTT assay. In kind it is functional, cell-based. The following applies: HL-60, 24 h. The gist of the method:
as §1

The subject of a further test is MDA-MB-468. Description: Antiproliferative activity against human MDA-MB-468 cells assessed as reduction in cell viability after 24 hrs by MTT assay. In kind it is functional, cell-based. The following applies: MDA-MB-468, 24 h. Put shortly:
as §1

The test system of another test is MCF7. The experiment in a line: Antiproliferative activity against human MCF-7 cells assessed as reduction in cell viability after 24 hrs by MTT assay. In kind it is functional, cell-based. Conditions: MCF7, 24 h. Put shortly: as §1

As to `O=[N+]([O-])c1ccc(Oc2nc(Nc3ccc(Cl)cc3)ncc2Br)c(F)c1`, the inhibition in test [1] was found to be 15.7%. Besides, the IC50 in the test with A549 is 37.6 µM; in the test on U-937, 43.1 µM; in the test with HL-60 it was over 50 µM; with MDA-MB-468, over 50 µM; in the test on MCF7 it was over 50 µM.
Turning to `CNC(=O)c1ccccc1Oc1nc(Nc2cc(OC)c(OC)c(OC)c2)ncc1Br`, the IC50 turned out to be 6.78 µM in the test with A549; 25.1 µM in the test on U-937; 18.9 µM with HL-60; 18.4 µM in the test on MDA-MB-468; 26.2 µM in the test with MCF7.
`Cc1cccc(Nc2ncc(Br)c(Oc3cccc([N+](=O)[O-])c3)n2)c1`: the inhibition in test [1] was found to be 40.2%. In addition, the half-inhibitory concentration (IC50) with A549 was 24.6 µM; with U-937, 51.2 µM; in the test on HL-60, 38.7 µM; in the test with MDA-MB-468 it was 36.7 µM; in the test on MCF7 it was over 50 µM.
Consider `Cc1cccc(Nc2ncc(Br)c(Oc3ccc(Br)cc3)n2)c1`, for which the inhibition in test [1] was 25.7%. For the same compound, the IC50 with A549 is 10.3 µM; in the test on U-937, 18.6 µM; in the test on HL-60 it was 14.7 µM; in the test with MDA-MB-468, 31.3 µM; in the test with MCF7 it was 19.1 µM.
Take `COc1cc(Nc2ncc(I)c(NCCCN)n2)cc(OC)c1OC`: the inhibition in test [1] was 32.3%. Also, the half-maximal inhibitory concentration (IC50) with A549 is 39.6 µM; in the test with U-937, 39.9 µM; in the test on HL-60, 43.4 µM; with MDA-MB-468 it was over 50 µM; in the test on MCF7, over 50 µM.
With `CNC(=O)c1ccccc1Oc1nc(Nc2cccc(C)c2)ncc1Br`, the inhibition in test [1] was found to be 73.7%. Further, the IC50 was 6.1 µM with A549; 15.9 µM in the test with U-937; 16.2 µM with HL-60; 18.6 µM in the test with MDA-MB-468; 16.6 µM in the test on MCF7.
In the case of `CNC(=O)c1ccccc1Oc1nc(Nc2ccc(C)cc2C)ncc1Br`, in test [1], the inhibition turned out to be 38.2%. Moreover, the half-inhibitory concentration (IC50) with A549 is 27.3 µM; in the test with U-937, 49.6 µM; with HL-60, 32.3 µM; in the test on MDA-MB-468, 40.7 µM; in the test on MCF7, 44.7 µM.
With `CNC(=O)c1ccccc1Oc1nc(Nc2cccc(Br)c2)ncc1Br`, the inhibition in test [1] amounted to 62.7%. Moreover, the IC50 in the test with A549 stood at 10.6 µM; with U-937, 49 µM; with HL-60 it was 38.7 µM; with MDA-MB-468, 31.9 µM; with MCF7 it was 42.5 µM.
Turning to `CNC(=O)c1ccccc1Oc1nc(Nc2ccc(Br)cc2)ncc1Br`, in test [1], the inhibition is 40.1%. In addition, the IC50 is 23.5 µM in the test with A549; over 50 µM with U-937; 39.7 µM in the test on HL-60; 36.6 µM in the test on MDA-MB-468; over 50 µM in the test with MCF7.
`CNC(=O)c1ccccc1Oc1nc(Nc2ccc(Cl)cc2F)ncc1Br`: the inhibition in test [1] turned out to be 17.8%. For the same compound, the concentration for half-maximal inhibition (IC50) was 38.1 µM with A549; over 50 µM in the test with U-937; over 50 µM in the test on HL-60; over 50 µM in the test with MDA-MB-468; over 50 µM in the test on MCF7.
For `Cc1cccc(Nc2ncc(Br)c(Oc3ccc(OCc4ccccc4)cc3)n2)c1`, the inhibition in test [1] is 16.3%. In addition, the half-inhibitory concentration (IC50) is 48.7 µM in the test on A549; over 50 µM in the test with U-937; over 50 µM in the test on HL-60; over 50 µM in the test on MDA-MB-468; over 50 µM with MCF7.
Take `CNC(=O)c1ccccc1Oc1nc(Nc2ccccc2OC)ncc1Br`: the inhibition in test [1] stood at 19.2%. Besides, the half-maximal inhibitory concentration (IC50) is 40.5 µM in the test with A549; 52.1 µM in the test on U-937; over 50 µM in the test on HL-60; over 50 µM in the test with MDA-MB-468; over 50 µM with MCF7.
With `CNC(=O)c1ccccc1Oc1nc(Nc2ccc(C(F)(F)F)cc2)ncc1Br`, the inhibition in test [1] is 21.6%. Further, the IC50 with A549, with U-937, with HL-60, in the test on MDA-MB-468 and with MCF7 was over 50 µM throughout.
Consider `CCN(CC)CCNc1ccnc(Nc2cc(OC)c(OC)c(OC)c2)n1`, for which, in test [1], the inhibition amounted to 13.4%. Also, the half-maximal inhibitory concentration (IC50) is 46.4 µM in the test on A549; over 50 µM in the test with U-937; over 50 µM in the test with HL-60; over 50 µM in the test on MDA-MB-468; over 50 µM with MCF7.
Regarding `CCOc1ccccc1Oc1nc(Nc2cccc(C)c2)ncc1Br`, the inhibition in test [1] was determined as 75.7%. The concentration for half-maximal inhibition (IC50) in the test on A549 was determined as 20.3 µM; with U-937 it was 38.6 µM; in the test with HL-60 it was 34.7 µM; in the test with MDA-MB-468, 31.4 µM; in the test on MCF7 it was 39.1 µM.
Consider `Cc1cccc(Nc2ncc(Br)c(Oc3cc(Cl)cc(Cl)c3)n2)c1`, for which the inhibition in test [1] came to 3.78%. For the same compound, the IC50 in the test on A549 was 43.9 µM; in the test with U-937, over 50 µM; in the test on HL-60 it was over 50 µM; with MDA-MB-468 it was over 50 µM; in the test on MCF7, over 50 µM.
Regarding `CNC(=O)c1ccccc1Oc1nc(Nc2ccc3c(c2)OCO3)ncc1Br`, in test [1], the inhibition worked out at 22.2%. Moreover, the IC50 in the test on A549, in the test with U-937, in the test on HL-60, in the test with MDA-MB-468 and in the test on MCF7 was over 50 µM throughout.
On to `CNC(=O)c1ccccc1Oc1nc(Nc2cccc(C(F)(F)F)c2)ncc1Br`, for which the inhibition in test [1] was 38.8%. Besides, the 50% inhibitory concentration (IC50) with A549 was 28.3 µM; with U-937 it was 45.5 µM; in the test with HL-60, 44 µM; in the test with MDA-MB-468 it was 32.8 µM; with MCF7, 57.8 µM.
In the case of `COc1cc(Nc2nccc(NCCCN)n2)cc(OC)c1OC`, the inhibition in test [1] came to 17.7%. For the same compound, the IC50 with A549 was 29.7 µM; with U-937, over 50 µM; in the test on HL-60 it was over 50 µM; in the test with MDA-MB-468, 45.8 µM; in the test with MCF7 it was over 50 µM.
With `O=[N+]([O-])c1ccc(Oc2nc(Nc3ccc(Br)cc3)ncc2Br)c(F)c1`, in test [1], the inhibition was found to be 12.5%. Moreover, the IC50 was 51 µM with A549; over 50 µM in the test with U-937; over 50 µM in the test with HL-60; over 50 µM in the test with MDA-MB-468; over 50 µM with MCF7.
Turning to `CNC(=O)c1ccccc1Oc1nc(Nc2ccccc2F)ncc1Br`, the inhibition in test [1] worked out at 27.4%. The concentration for half-maximal inhibition (IC50) with A549 is 35.5 µM; with U-937 it was over 50 µM; with HL-60 it was over 50 µM; in the test on MDA-MB-468 it was over 50 µM; in the test on MCF7, over 50 µM.
Regarding `Cc1cccc(Nc2ncc(Br)c(Oc3cccc(F)c3)n2)c1`, the inhibition in test [1] amounted to 49.3%. For the same compound, the IC50 turned out to be 13.9 µM in the test with A549; 19.4 µM in the test on U-937; 15.5 µM with HL-60; 29.2 µM in the test on MDA-MB-468; 26.8 µM in the test on MCF7.
Turning to `CNC(=O)c1ccccc1Oc1nc(Nc2cccc(C(C)C)c2)ncc1Br`, the inhibition in test [1] was 84%. Further, the IC50 was determined as 7.14 µM in the test with A549; 14.1 µM with U-937; 17.5 µM in the test on HL-60; 19.4 µM in the test on MDA-MB-468; 26.5 µM with MCF7.
For `CNC(=O)c1ccccc1Oc1nc(Nc2cccc(OC)c2)ncc1Br`, the inhibition in test [1] is 50.5%. The IC50 was 6.23 µM in the test on A549; 24.3 µM with U-937; 16.2 µM in the test with HL-60; 17.8 µM in the test with MDA-MB-468; 18.2 µM in the test on MCF7.
In the case of `CCN(CC)CCNc1nc(Nc2cc(OC)c(OC)c(OC)c2)ncc1I`, the inhibition in test [1] was found to be 44.9%. For the same compound, the half-maximal inhibitory concentration (IC50) was 16.9 µM in the test on A549; 22 µM with U-937; 21.6 µM in the test with HL-60; 32.3 µM with MDA-MB-468; 32.7 µM with MCF7.
